Measurements as given in ChEMBL document CHEMBL1143480, “Bicyclic heteroarylpiperazines as selective brain penetrant 5-HT6 receptor antagonists” (Bioorg Med Chem Lett, 2005).

How the values were obtained:
[1] = molecular target: T1, 5-hydroxytryptamine receptor 6 (Homo sapiens, UniProt P50406); test: Displacement of [3H]LSD from human 5-hydroxytryptamine 6 receptor expressed in HeLa cells; type: cell-based
Outline: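 Human cloned 5-HT6 receptor expressed in HeLa cells. Binding measured by [3H]LSD displacement and reported as pKi. Each value is the mean of at least three experiments, each within 0.3 of the mean.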

[2] = molecular target: 5-hydroxytryptamine receptor 6 (Rattus norvegicus) (UniProt P31388); test: (§1) In vivo binding assay against rat 5-hydroxytryptamine 6 receptor using [125I]-SB-258,585; type: functional, organism-based
Outline: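 Ex vivo assay. Rats were given vehicle or antagonist orally with a 4 h pretreatment, then killed. Striatum was removed and homogenised, and a binding assay with a selective 5-HT6 radioligand was run on the tissue. Potency is expressed as oral ED50 (mg/kg).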

[3] = molecular target: 5-hydroxytryptamine receptor 6 (Rattus norvegicus) (UniProt P31388); test: as §1; type: organism-based
Outline: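 Ex vivo assay: rats were dosed orally with vehicle or antagonist and killed after a 4 h pretreatment. Striatum was removed and homogenised, and a binding assay with the selective 5-HT6 radioligand was run on the tissue. ED50 was expressed as mg/kg po.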

[4] = molecular target: T1, 5-hydroxytryptamine receptor 6; test: Binding affinity against 5-hydroxytryptamine 6 receptor of human caudate
[5] = molecular target: T1, 5-hydroxytryptamine receptor 6; conditions: HeLa
[6] = molecular target: 5-hydroxytryptamine receptor 6 (Rattus norvegicus, UniProt P31388); test: Binding affinity against 5-hydroxytryptamine 6 receptor of rat striatum; type: tissue-based
Sequence of 5-hydroxytryptamine receptor 6 (Rattus norvegicus, UniProt P31388) (P31388 whole entry): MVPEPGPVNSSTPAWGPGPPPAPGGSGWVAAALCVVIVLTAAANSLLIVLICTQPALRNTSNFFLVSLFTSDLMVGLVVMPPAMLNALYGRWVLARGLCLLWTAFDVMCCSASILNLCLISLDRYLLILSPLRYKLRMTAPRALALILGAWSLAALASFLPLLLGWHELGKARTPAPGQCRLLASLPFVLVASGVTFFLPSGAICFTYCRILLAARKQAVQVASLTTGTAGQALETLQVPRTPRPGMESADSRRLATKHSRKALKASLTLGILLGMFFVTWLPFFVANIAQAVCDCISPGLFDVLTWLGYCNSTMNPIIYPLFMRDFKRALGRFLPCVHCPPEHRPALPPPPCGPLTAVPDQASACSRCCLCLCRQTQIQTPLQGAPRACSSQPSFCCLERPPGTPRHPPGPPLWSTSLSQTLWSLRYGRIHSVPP

Sequence of 5-hydroxytryptamine receptor 6 (Rattus norvegicus) (P31388 whole entry): as above
T1 sequence (P50406 whole entry): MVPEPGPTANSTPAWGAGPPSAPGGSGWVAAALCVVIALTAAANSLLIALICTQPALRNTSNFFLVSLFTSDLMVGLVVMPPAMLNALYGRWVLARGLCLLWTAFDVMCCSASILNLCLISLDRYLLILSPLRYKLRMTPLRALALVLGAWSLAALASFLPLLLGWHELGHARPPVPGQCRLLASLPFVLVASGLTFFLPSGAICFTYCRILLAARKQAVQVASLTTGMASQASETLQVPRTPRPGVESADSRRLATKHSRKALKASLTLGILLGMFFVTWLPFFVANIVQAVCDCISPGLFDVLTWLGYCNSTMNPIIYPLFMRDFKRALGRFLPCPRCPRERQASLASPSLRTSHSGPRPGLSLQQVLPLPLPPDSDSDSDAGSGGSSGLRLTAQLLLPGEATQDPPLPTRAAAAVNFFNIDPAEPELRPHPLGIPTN

SMILES | Ki [1] [nM] | other results
O=S(=O)(c1ccccc1Cl)n1ccc2c(N3CCNCC3)c(Cl)ccc21 | 1 | 
O=S(=O)(c1ccccc1)c1csc2c(N3CCNCC3)cccc12 | 0.501 | 
O=S(=O)(c1ccccc1)c1c[nH]c2c(N3CCNCC3)ccnc12 | 7.94 | 
O=S(=O)(c1cccc(Cl)c1)n1cc(Cl)c2c(N3CCNCC3)cccc21 | 0.316 | 
O=S(=O)(c1ccccn1)n1ccc2c(N3CCNCC3)c(Cl)ccc21 | 0.501 | 
O=S(=O)(c1cccc(Cl)c1)n1ccc2c(N3CCNCC3)ccc(Cl)c21 | 0.316 | 
O=S(=O)(c1cccc(Cl)c1)n1ccc2c(N3CCNCC3)cccc21 | 0.251 | 
O=S(=O)(c1ccc(Cl)cc1)n1ccc2c(N3CCNCC3)cccc21 | 2 | 
O=S(=O)(c1ccccc1)c1c[nH]c2c(N3CCNCC3)nccc12 | 25.1 | 
Cc1cn(S(=O)(=O)c2cccc(Cl)c2)c2cccc(N3CCNCC3)c12 | 0.631 | 
Cn1cc(S(=O)(=O)c2cccc(Cl)c2)c2cccc(N3CCNCC3)c21 | 2.51 | ED50 [2]: 5 mg/kg
O=S(=O)(c1ccc(Cl)cc1)n1ccc2c(N3CCNCC3)c(Cl)ccc21 | 6.31 | 
O=S(=O)(c1ccccc1Cl)n1ccc2c(N3CCNCC3)cccc21 | 0.398 | 
Cc1c(S(=O)(=O)n2ccc3c(N4CCNCC4)cccc32)sc2ccc(Cl)cc12 | 3.16 | 
COc1ccc(NS(=O)(=O)c2sc3ccc(Cl)cc3c2C)cc1N1CCNCC1 |  | ED50 [3]: 11 mg/kg
O=S(=O)(c1cccc(Cl)c1)c1c[nH]c2c(N3CCNCC3)cccc12 | 0.316 | 
O=S(=O)(c1ccccc1)c1coc2c(N3CCNCC3)cccc12 | 1.26 | 
O=S(=O)(c1ccc2ccccc2c1)n1ccc2c(N3CCNCC3)c(Cl)ccc21 | 25.1 | 
N#Cc1ccc2c(ccn2S(=O)(=O)c2cccc(Cl)c2)c1N1CCNCC1 | 5.01 | 
Cc1cc2c(N3CCNCC3)cccc2n1S(=O)(=O)c1cccc(Cl)c1 | 0.398 | 
O=S(=O)(c1cccc(Cl)c1)n1ccc2c(N3CCNCC3)c(Cl)ccc21 | 2.51 | Ki [4]: 7.94 nM; pKb [5]: 7.2; Ki [6]: 12.6 nM; ED50 [2]: 3 mg/kg
O=S(=O)(c1ccccc1)n1ccc2c(N3CCNCC3)c(Cl)ccc21 | 1.58 | 
O=S(=O)(c1ccccn1)n1ccc2c(N3CCNCC3)cccc21 | 1 | 
O=S(=O)(c1cccc2ccccc12)n1ccc2c(N3CCNCC3)c(Cl)ccc21 | 7.94 | 
